Shown are actives, neighbours in structure and some others; about 4.2% of the full set was active somewhere.
Lipid droplet – inhibitors of hepatocyte lipid droplet formation, primary screen, imaging, high-throughput imaging, BODIPY stain | AML12 mouse hepatocytes, oleate lipid droplets | inhibition, % at 6.5 µM | 240,000 tested, 0.4% active | AID 1656, 2009;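 active = lipid droplet intensity inhibited by at least 50%, with more than 500 cells counted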
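material = mouse AML12 hepatocyte cell line, fixed after treatment | also added = 100 µM oleic acid challenge | doses = compound at 6.5 µM only | schedule = overnight exposure | technique = Image-based BODIPY and DAPI two-channel analysis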
CHOP UPR activ – activators of apoptotic CHOP UPR arm, primary screen, cell-based, CHO-CHOP luciferase reporter, luminescence, uHTS. UPR activation; percent of tunicamycin response over DMSO baseline. activation, % at 10 µM. 330,000 tested, 0.34% active. AID 449763, 2010;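 active = at 10 µM dose, activation of 40% or more, normalized to positive control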
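Material: CHO-CHOP cells, stable luciferase reporter of PERK-eIF2a-CHOP signalling; quantity: 500 reporter cells seeded per well; buffer or medium: F12 medium containing 10% fetal bovine serum; compound: one dose, 10 µM in 0.5% DMSO; incubation: 6 h compound treatment, 37 °C; measured by: Steady-Glo luciferase luminescence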
ANO1 activ – TMEM16A chloride channel activators or potentiators, primary screen, cell-based, HTS; HEK293 TMEM16A/YFP-H148Q/I152L, iodide quench fluorescence; hits give low values; B-score at 10 µM; 340,000 tested, 0.3% active;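 active = fluorescence-ratio B-score plate-corrected deviation score at least 3 library SD below zero, with starting fluorescence score within 5 deviations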;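 note: channel opened by trigger with iodide after compound preincubation; score built on the fluorescence ratio of max minus min over baseline; more negative score means more quench and so TMEM16A activation or potentiation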
Target sequence (Q8BHY3 whole entry, looked up): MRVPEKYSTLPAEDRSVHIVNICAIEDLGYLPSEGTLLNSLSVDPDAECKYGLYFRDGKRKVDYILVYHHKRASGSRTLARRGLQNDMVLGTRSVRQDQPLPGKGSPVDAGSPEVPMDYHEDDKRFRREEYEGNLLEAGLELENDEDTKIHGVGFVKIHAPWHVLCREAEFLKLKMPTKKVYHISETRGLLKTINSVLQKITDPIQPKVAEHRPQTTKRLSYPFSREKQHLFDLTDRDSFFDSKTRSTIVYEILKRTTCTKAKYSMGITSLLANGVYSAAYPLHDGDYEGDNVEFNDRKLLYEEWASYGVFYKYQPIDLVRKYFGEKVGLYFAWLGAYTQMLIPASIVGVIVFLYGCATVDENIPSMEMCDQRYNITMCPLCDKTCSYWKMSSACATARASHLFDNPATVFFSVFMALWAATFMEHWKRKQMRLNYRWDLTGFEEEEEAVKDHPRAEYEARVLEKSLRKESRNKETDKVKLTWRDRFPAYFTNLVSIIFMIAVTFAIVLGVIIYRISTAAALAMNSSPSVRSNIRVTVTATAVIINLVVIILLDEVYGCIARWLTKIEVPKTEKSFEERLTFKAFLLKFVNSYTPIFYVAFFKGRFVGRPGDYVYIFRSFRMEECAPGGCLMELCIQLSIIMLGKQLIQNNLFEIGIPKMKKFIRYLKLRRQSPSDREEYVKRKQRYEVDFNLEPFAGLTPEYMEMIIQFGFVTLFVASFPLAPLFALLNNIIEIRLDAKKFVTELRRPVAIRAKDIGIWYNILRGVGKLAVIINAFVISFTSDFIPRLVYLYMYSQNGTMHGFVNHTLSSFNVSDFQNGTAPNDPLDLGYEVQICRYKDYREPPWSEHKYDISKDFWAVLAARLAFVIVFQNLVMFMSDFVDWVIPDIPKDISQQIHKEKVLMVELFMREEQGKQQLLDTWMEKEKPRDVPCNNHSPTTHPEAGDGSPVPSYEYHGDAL
XBP1 UPR activ – activators of adaptive XBP1 UPR arm, primary screen, cell-based, CHO-XBP1 luciferase reporter, luminescence, uHTS | IRE1-XBP1 UPR activation; percent of tunicamycin response, DMSO as zero | activation, % at 20 µM | 330,000 tested, 0.33% active;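 active = versus positive control, 20 µM dose yields 30% or more activation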
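incubation = overnight seeding at 37 °C, 6 h compound treatment at 37 °C | assay system = CHO-XBP1 cells stably carrying IRE1-XBP1-driven luciferase reporter | input = 1000 cells per well | detection = luciferase luminescence | dosing = single point, 20 µM final compound, 1% DMSO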
CHOP inh – inhibitors of CHOP promoter induction, primary screen, cell-based, unfolded protein response, luciferase reporter; 220,000 tested, 3.8% active; inhibition, % at 10 µM; CHO-K1 CHOP-promoter luciferase, tunicamycin-induced, 15-18 h;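 active = compounds that reduced the stress-induced luciferase reporter signal by more than about 70% of percent inhibition, limit read from the data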
TMEM16A inh – TMEM16A chloride channel inhibitors, primary screen, cell-based, HTS. Anoctamin-1 (Mus musculus), Q8BHY3. HEK293 TMEM16A/YFP iodide influx fluorescence, ionomycin. normalized B-score (activity score, 25-100; higher = stronger inhibition) at 10 µM. 310,000 tested, 1.2% active. AID 588511, 2011;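 active = ratio plate-corrected score three or more library SD toward inhibition, starting fluorescence score within five deviations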;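 note: score derived from kinetic fluorescence span divided by baseline fluorescence per well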
Of the large screens only hits and unclear results are named; the others gave an inactive call.

c1ccc(-c2nn3c(-c4ccccc4)nnc3s2)cc1	none (no result: Lipid droplet)
Cc1ccc(S(=O)(=O)NNC(=O)C2Cc3c(ccc4ccccc34)O2)cc1 (stereo not given)	none (no result: Lipid droplet)
CC(=O)OCC1OC(n2cc(F)c(=O)[nH]c2=O)C(OC(C)=O)C1OC(C)=O (stereo not given)	none (no result: Lipid droplet, CHOP inh)
C#CCOCCOCCOCCNc1nc(N2CCN(C(=O)CCCCCCCCCCNC(=O)[C@H](CCCCN)n3cc(C[C@@H](C)CC)nn3)CC2)nc(N2CCN(C(=O)CCCCCCCCCCNC(=O)[C@H](CCCCN)n3cc(C[C@@H](C)CC)nn3)CC2)n1	ANO1 activ -22, TMEM16A inh 25 (no result: Lipid droplet, CHOP UPR activ, XBP1 UPR activ, CHOP inh)
Cc1ccc(C2=CC(=O)C[C@H](c3ccc(Cl)cc3)C2)cc1	none (no result: Lipid droplet, CHOP inh, TMEM16A inh)
COc1cccc(CC(=O)n2nc(N)c3cc4ccc(OC)cc4nc32)c1	CHOP inh 95 (no result: Lipid droplet)
Cc1ccccc1NC(=O)c1ccc(OCc2c(C)noc2C)cc1	none (no result: Lipid droplet, CHOP inh, TMEM16A inh)
Cc1ccc(C(C)C)c(OCC(=O)Nc2ccccc2N2CCN(C)CC2)c1	CHOP inh 78
CC1CCN(C(=O)CSc2nnc(CNc3ccc(F)cc3)n2Cc2ccco2)CC1	none
COc1cc(/C=C2\C(=N)N3N=C(S(C)(=O)=O)SC3=NC2=O)ccc1OCCOc1ccccc1C	TMEM16A inh 100 (no result: CHOP UPR activ, XBP1 UPR activ, CHOP inh)
CC(=O)N1CCN(c2nc(CC(C)C)c3c(c2C#N)CCC3)CC1	none (no result: Lipid droplet)
Cc1cc2cc(CNC(=O)c3cc4ccccc4o3)ccc2n1C	CHOP inh 89.0 (no result: Lipid droplet, ANO1 activ)
COc1ccc(NC(=O)c2cc(C)no2)cc1	none (no result: CHOP inh)
Cc1ccc(S(=O)(=O)N2CCCC2C(=O)Nc2nc3ccccc3s2)cc1 (stereo not given)	none
CCn1c(CNC(=O)COc2ccc(C(C)C)cc2)nnc1SCC(=O)Nc1ccccc1F	none
CCOC(=O)c1cc2c(ccn2C)n1CC(=O)N(Cc1ccccc1)c1ccccc1	none
Cc1ccc(C)c(N2CCN(C(=S)Nc3ccc4nc(N5CCN(C)CC5)cc(C)c4c3)CC2)c1	CHOP inh 77.1
Cc1[nH]c2ccccc2c1C(=O)CSC(=S)N1CCCCC1	ANO1 activ -12
COc1cc(NC(=O)CN2C(=O)c3ccccc3S2(=O)=O)cc(OC)c1	none (no result: Lipid droplet, CHOP inh, TMEM16A inh)
O=C(CN1C(=O)C2CC=CCC2C1=O)NC1CCCc2ccccc21 (stereo not given)	ANO1 activ -23
CN(C)CCCNc1nc(-c2ccccc2)c2c(c1C#N)CC(C)(C)OC2	none
C[C@@H]1CC[C@]2(C(=O)O)CC[C@]3(C)C(=CCC4[C@]56CC[C@@](O)(OC5)C(C)(C)C6CC[C@]43C)C2[C@H]1C (stereo not given in full)	TMEM16A inh 100 (no result: Lipid droplet, CHOP inh)
Cc1ccc(C)c(-n2ccnc2SCC(=O)c2c(N)n(C3CC3)c(=O)[nH]c2=O)c1	none (no result: Lipid droplet, CHOP inh, TMEM16A inh)
Cn1c(-c2ccccc2)c(C#Cc2ccc(N)cc2)c2ccccc21	none (no result: Lipid droplet, CHOP inh, TMEM16A inh)
O=C(CSc1nc(=O)n2ccccc2n1)N1CCN(c2ccccc2)CC1	none (no result: Lipid droplet, CHOP inh)
CCOC(=O)c1ccc(NC(=S)N2CCSC2c2ccc(Cl)cc2)cc1 (stereo not given)	ANO1 activ -7.7, TMEM16A inh 100 (no result: CHOP UPR activ, XBP1 UPR activ)
CC1CCc2cc(F)cc3c(O)c(C(=O)NCC4CCCO4)c(=O)n1c23 (stereo not given)	CHOP inh 77
O=C1c2ccccc2C(Nc2ccc3c(c2)OCO3)N1Cc1ccco1 (stereo not given)	none
O=C(NC(Cc1ccccc1)C(=O)O)c1cccnc1Cl (stereo not given)	none (no result: CHOP inh)
O=[N+]([O-])c1cc([N+](=O)[O-])c2n[nH]c(-c3ccccc3)c2c1	CHOP inh 71.8
COc1ccc(C(c2nnnn2C2CCCCC2)N2CCN(c3ccc(OC)cc3)CC2)cc1 (stereo not given)	none
CCOC(=O)c1cc2sc(C)cc2n1CC(=O)Nc1cccc(C)c1C	CHOP inh 73.5
CCCCn1c(SCC(N)=O)nnc1-c1ccco1	none (no result: Lipid droplet)
O=C(CCNC(=O)C1CCN(S(=O)(=O)c2ccccc2)CC1)Nc1ccccc1	none (no result: CHOP inh)
O=C(NCCCN1CCCCC1)c1ccc(CS(=O)c2ccc(Cl)cc2)o1 (stereo not given)	none (no result: CHOP inh)
Brc1ccc(C2=CSC3=NCCN23)cc1	none
O=C(c1ccc(Cl)cc1)N1CCN(c2ncccn2)CC1	none (no result: Lipid droplet, CHOP inh)
COc1ccc(CCNCc2cc(C)n(-c3ccc(OC)cc3)c2C)cc1	none (no result: CHOP inh)
O=C(CSc1nc2scc(-c3ccco3)c2c(=O)n1-c1ccccc1)NCC1CCCO1 (stereo not given)	CHOP inh 100
Cc1ccc(OCC(O)Cn2c(NCCc3ccccc3)nc3c2c(=O)[nH]c(=O)n3C)cc1 (stereo not given)	none
O=C(NC(=S)Nc1ccc(O)cc1)c1ccccc1Cl	none
Cc1c(C#N)c(O)n(CCO)c(=O)c1N=Nc1ccc2c(c1)COC2=O	CHOP inh 94
CC(NC(=O)c1ccc(N(C)C)cc1)C1CC2CCC1C2 (stereo not given)	CHOP inh 79 (no result: CHOP UPR activ, XBP1 UPR activ, TMEM16A inh)
COc1ccc(CNC(=O)C2CC(c3ccc(OC)cc3)=NO2)cc1 (stereo not given)	TMEM16A inh 100 (no result: Lipid droplet)
O=C(NCCC1=CCCCC1)C(=O)NCC(c1ccco1)N1CCN(c2ccccc2F)CC1 (stereo not given)	none
COc1ccc(CNc2nc3c(c(=O)n(Cc4ccc(Br)cc4)c(=O)n3C)n2C)cc1	CHOP inh 73
CC(C)(C)OC(=O)NCCCC[C@H](NC(=O)c1[nH]cnc1C(=O)Nc1ccc(CNC(=O)OC(C)(C)C)cc1)C(=O)OC(C)(C)C	none (no result: Lipid droplet, ANO1 activ)
COc1ccc(CN2C(=O)c3cccnc3C2=O)cc1S(=O)(=O)NC(C)C	none (no result: CHOP inh)
CN(CC(=O)Nc1ccc(F)c(F)c1F)C1CCCCC1	CHOP inh 75
COc1ccc(OC)c(NC(=O)CN(c2ccc(C(C)C)cc2)S(=O)(=O)c2c(C)noc2C)c1	none (no result: Lipid droplet)
COC(=O)c1ccccc1NC(=O)c1cc(OC)cc(OC)c1	CHOP inh 82
COc1ccc(OC)c(C2NC(=O)c3sc(=S)n(-c4ccccc4)c3N2)c1 (stereo not given)	CHOP inh 90
O=[N+]([O-])c1cc(CN2CCCC2)c2cccnc2c1O	none (no result: CHOP UPR activ, XBP1 UPR activ)
CCS(=O)(=O)N1CCC(C(=O)N2CCN(Cc3ccccc3)CC2)CC1	none
C=CCn1c(Cc2ccccc2)n[nH]c1=S	none
CCCCC1=CC2=C(c3ccco3)C(=O)C(C)(OC(=O)c3ccc(OC)cc3)C(=O)C2=CN1CC1CC1 (stereo not given)	CHOP inh 90
CCN(c1ccccc1)c1nc(C#N)nc(N(CC)c2ccccc2)n1	TMEM16A inh 25
O=[N+]([O-])c1cc([N+](=O)[O-])c2nonc2c1Nc1ccccc1O	TMEM16A inh 100 (no result: CHOP inh)
COc1ccc(OCC(O)CNc2ccc(Br)cc2)cc1 (stereo not given)	CHOP inh 85.5
COc1ccc(CCC(=O)OCC(=O)Nc2sccc2C(N)=O)cc1OC	none (no result: Lipid droplet, CHOP inh, TMEM16A inh)
C=CCn1c(Cc2csc(N)n2)nnc1SCC(=O)Nc1ccccc1C(F)(F)F	none

From PubChem
